Measured values published in ChEMBL document CHEMBL4689842, “EUbOPEN Chemogenomics Library wave 1” (2021).

Test system: Fibroblast
Experiment: Multiplex assay against human fibroblast
Assay type: toxicity, cell-based
How it was run: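 Compound was added to live cells that had been stained at seeding with Hoechst33342, BioTracker Green Microtubule Cytoskeleton Dye, MitoTracker Red and Annexin V Alexa Fluor 680, and imaging followed on a CQ1 microscope at 37°C and 5% CO2. CellPathfinder machine-learning gating divided cells into Hoechst high-intensity objects or normal cells, normal cells into healthy, pyknosed or fragmented nuclei, and pyknosed cells into mitotic or apoptotic. Tubulin, mitochondrial-mass and membrane-permeability phenotypes are per cents of healthy-nucleus cells.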

[1] = 12 h, 1 µM, compound concentration 1 uM, replicate 1
[2] = 12 h, 1 µM, compound concentration 1 uM, replicate 2
[3] = 12 h, 10 µM, compound concentration 10 uM, replicate 1
[4] = 12 h, 10 µM, compound concentration 10 uM, replicate 2
[5] = 24 h, 1 µM, compound concentration 1 uM, replicate 1
[6] = 24 h, 1 µM, compound concentration 1 uM, replicate 2
[7] = 24 h, 10 µM, compound concentration 10 uM, replicate 1
[8] = 24 h, 10 µM, compound concentration 10 uM, replicate 2
[9] = 48 h, 1 µM, compound concentration 1 uM, replicate 1
[10] = 48 h, 1 µM, compound concentration 1 uM, replicate 2
[11] = 48 h, 10 µM, compound concentration 10 uM, replicate 1
[12] = 48 h, 10 µM, compound concentration 10 uM, replicate 2

Cc1cn(-c2cc(NC(=O)c3ccc(C)c(Nc4nccc(-c5cccnc5)n4)c3)cc(C(F)(F)F)c2)cn1 [NILOTINIB]
Population Apoptotic (%) [1]: 62% | Population Fragmented Nuclei (%) [1]: 36% | Population Healthy Nuclei (%) [1]: 29% | Population Hoechst High Intensity Objects (%) [1]: 8% | Population Membrane Permeable-Phenotype (%) [1]: 16% | Population Mitochondria Different-Phenotype (%) [1]: 20% | Population Mitotic Cells (%) [1]: 37% | Population Normal (%) [1]: 91% | Population Pyknosed Nuclei (%) [1]: 34% | Population Tubulin-Different-Phenotype (%) [1]: 83% | Total Cell Count [1]: 160 | Population Apoptotic (%) [2]: 25% | Population Fragmented Nuclei (%) [2]: 1% | Population Healthy Nuclei (%) [2]: 86% | Population Membrane Permeable-Phenotype (%) [2]: 1% | Population Mitochondria Different-Phenotype (%) [2]: 18% | Population Mitotic Cells (%) [2]: 75% | Population Pyknosed Nuclei (%) [2]: 11% | Population Tubulin-Different-Phenotype (%) [2]: 10% | Total Cell Count [2]: 66 | Population Apoptotic (%) [3]: 78% | Population Fragmented Nuclei (%) [3]: 42% | Population Healthy Nuclei (%) [3]: 46% | Population Hoechst High Intensity Objects (%) [3]: 44% | Population Membrane Permeable-Phenotype (%) [3]: 4% | Population Mitochondria Different-Phenotype (%) [3]: 0% | Population Mitotic Cells (%) [3]: 21% | Population Normal (%) [3]: 55% | Population Pyknosed Nuclei (%) [3]: 10% | Population Tubulin-Different-Phenotype (%) [3]: 2% | Total Cell Count [3]: 2441 | Population Apoptotic (%) [4]: 33% | Population Fragmented Nuclei (%) [4]: 18% | Population Healthy Nuclei (%) [4]: 72% | Population Hoechst High Intensity Objects (%) [4]: 7% | Population Mitochondria Different-Phenotype (%) [4]: 61% | Population Mitotic Cells (%) [4]: 66% | Population Normal (%) [4]: 92% | Population Pyknosed Nuclei (%) [4]: 9% | Population Tubulin-Different-Phenotype (%) [4]: 63% | Total Cell Count [4]: 73 | Population Apoptotic (%) [5]: 56% | Population Fragmented Nuclei (%) [5]: 32% | Population Healthy Nuclei (%) [5]: 29% | Population Hoechst High Intensity Objects (%) [5]: 13% | Population Membrane Permeable-Phenotype (%) [5]: 17% | Population Mitochondria Different-Phenotype (%) [5]: 32% | Population Mitotic Cells (%) [5]: 43% | Population Normal (%) [5]: 86% | Population Pyknosed Nuclei (%) [5]: 38% | Population Tubulin-Different-Phenotype (%) [5]: 92% | Total Cell Count [5]: 159 | Population Apoptotic (%) [6]: 40% | Population Fragmented Nuclei (%) [6]: 14% | Population Healthy Nuclei (%) [6]: 79% | Population Hoechst High Intensity Objects (%) [6]: 5% | Population Membrane Permeable-Phenotype (%) [6]: 2% | Population Mitochondria Different-Phenotype (%) [6]: 20% | Population Mitotic Cells (%) [6]: 60% | Population Normal (%) [6]: 94% | Population Pyknosed Nuclei (%) [6]: 5% | Population Tubulin-Different-Phenotype (%) [6]: 12% | Total Cell Count [6]: 67 | Population Apoptotic (%) [7]: 77% | Population Fragmented Nuclei (%) [7]: 45% | Population Healthy Nuclei (%) [7]: 45% | Population Hoechst High Intensity Objects (%) [7]: 50% | Population Membrane Permeable-Phenotype (%) [7]: 3% | Population Mitochondria Different-Phenotype (%) [7]: 0% | Population Mitotic Cells (%) [7]: 22% | Population Normal (%) [7]: 49% | Population Pyknosed Nuclei (%) [7]: 9% | Population Tubulin-Different-Phenotype (%) [7]: 2% | Total Cell Count [7]: 2873 | Population Apoptotic (%) [8]: 0% | Population Fragmented Nuclei (%) [8]: 12% | Population Healthy Nuclei (%) [8]: 83% | Population Hoechst High Intensity Objects (%) [8]: 2% | Population Membrane Permeable-Phenotype (%) [8]: 1% | Population Mitochondria Different-Phenotype (%) [8]: 42% | Population Mitotic Cells (%) [8]: 100% | Population Normal (%) [8]: 97% | Population Pyknosed Nuclei (%) [8]: 4% | Population Tubulin-Different-Phenotype (%) [8]: 30% | Total Cell Count [8]: 93 | Population Apoptotic (%) [9]: 67% | Population Fragmented Nuclei (%) [9]: 32% | Population Healthy Nuclei (%) [9]: 40% | Population Hoechst High Intensity Objects (%) [9]: 16% | Population Membrane Permeable-Phenotype (%) [9]: 10% | Population Mitochondria Different-Phenotype (%) [9]: 29% | Population Mitotic Cells (%) [9]: 32% | Population Normal (%) [9]: 83% | Population Pyknosed Nuclei (%) [9]: 26% | Population Tubulin-Different-Phenotype (%) [9]: 72% | Total Cell Count [9]: 138 | Population Apoptotic (%) [10]: 100% | Population Fragmented Nuclei (%) [10]: 19% | Population Healthy Nuclei (%) [10]: 79% | Population Hoechst High Intensity Objects (%) [10]: 11% | Population Membrane Permeable-Phenotype (%) [10]: 5% | Population Mitochondria Different-Phenotype (%) [10]: 2% | Population Mitotic Cells (%) [10]: 0% | Population Normal (%) [10]: 89% | Population Pyknosed Nuclei (%) [10]: 1% | Population Tubulin-Different-Phenotype (%) [10]: 5% | Total Cell Count [10]: 100 | Population Apoptotic (%) [11]: 47% | Population Fragmented Nuclei (%) [11]: 45% | Population Healthy Nuclei (%) [11]: 43% | Population Hoechst High Intensity Objects (%) [11]: 61% | Population Membrane Permeable-Phenotype (%) [11]: 4% | Population Mitochondria Different-Phenotype (%) [11]: 0% | Population Mitotic Cells (%) [11]: 52% | Population Normal (%) [11]: 38% | Population Pyknosed Nuclei (%) [11]: 10% | Population Tubulin-Different-Phenotype (%) [11]: 2% | Total Cell Count [11]: 2935 | Population Apoptotic (%) [12]: 100% | Population Fragmented Nuclei (%) [12]: 28% | Population Healthy Nuclei (%) [12]: 65% | Population Hoechst High Intensity Objects (%) [12]: 25% | Population Membrane Permeable-Phenotype (%) [12]: 15% | Population Mitochondria Different-Phenotype (%) [12]: 9% | Population Mitotic Cells (%) [12]: 0% | Population Normal (%) [12]: 74% | Population Pyknosed Nuclei (%) [12]: 6% | Population Tubulin-Different-Phenotype (%) [12]: 81% | Total Cell Count [12]: 66
